ChEMBL document CHEMBL4145630, “Development of Highly Potent and Selective Steroidal Inhibitors and Degraders of CDK8” (ACS Med Chem Lett, 2018)
pIC50: −log10 of the molar value.

What was measured:
[1] = biological target: T1, Cyclin-dependent kinase 8 (Homo sapiens, UniProt P49336); assay: Inhibition of wild-type human partial length CDK8 (M1 to T360 residues) expressed in bacterial expression system at 10 uM by Kinomescan method relative to control
Summary of the method: (§1)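 Ambit KINOMEscan binding panel run at a single 10 μM concentration; results expressed relative to control, with a 90% inhibition cutoff applied.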

[2] = biological target: T1, Cyclin-dependent kinase 8; assay: Inhibition of CDK8 (unknown origin)
[3] = biological target: T2, Serine/threonine-protein kinase Nek1 (Homo sapiens) (UniProt Q96PY6); assay: Inhibition of wild-type human partial length NEK1 (M1 to K278 residues) expressed in bacterial expression system at 10 uM by Kinomescan method relative to control; summary of the method: as §1
T2 sequence (whole entry): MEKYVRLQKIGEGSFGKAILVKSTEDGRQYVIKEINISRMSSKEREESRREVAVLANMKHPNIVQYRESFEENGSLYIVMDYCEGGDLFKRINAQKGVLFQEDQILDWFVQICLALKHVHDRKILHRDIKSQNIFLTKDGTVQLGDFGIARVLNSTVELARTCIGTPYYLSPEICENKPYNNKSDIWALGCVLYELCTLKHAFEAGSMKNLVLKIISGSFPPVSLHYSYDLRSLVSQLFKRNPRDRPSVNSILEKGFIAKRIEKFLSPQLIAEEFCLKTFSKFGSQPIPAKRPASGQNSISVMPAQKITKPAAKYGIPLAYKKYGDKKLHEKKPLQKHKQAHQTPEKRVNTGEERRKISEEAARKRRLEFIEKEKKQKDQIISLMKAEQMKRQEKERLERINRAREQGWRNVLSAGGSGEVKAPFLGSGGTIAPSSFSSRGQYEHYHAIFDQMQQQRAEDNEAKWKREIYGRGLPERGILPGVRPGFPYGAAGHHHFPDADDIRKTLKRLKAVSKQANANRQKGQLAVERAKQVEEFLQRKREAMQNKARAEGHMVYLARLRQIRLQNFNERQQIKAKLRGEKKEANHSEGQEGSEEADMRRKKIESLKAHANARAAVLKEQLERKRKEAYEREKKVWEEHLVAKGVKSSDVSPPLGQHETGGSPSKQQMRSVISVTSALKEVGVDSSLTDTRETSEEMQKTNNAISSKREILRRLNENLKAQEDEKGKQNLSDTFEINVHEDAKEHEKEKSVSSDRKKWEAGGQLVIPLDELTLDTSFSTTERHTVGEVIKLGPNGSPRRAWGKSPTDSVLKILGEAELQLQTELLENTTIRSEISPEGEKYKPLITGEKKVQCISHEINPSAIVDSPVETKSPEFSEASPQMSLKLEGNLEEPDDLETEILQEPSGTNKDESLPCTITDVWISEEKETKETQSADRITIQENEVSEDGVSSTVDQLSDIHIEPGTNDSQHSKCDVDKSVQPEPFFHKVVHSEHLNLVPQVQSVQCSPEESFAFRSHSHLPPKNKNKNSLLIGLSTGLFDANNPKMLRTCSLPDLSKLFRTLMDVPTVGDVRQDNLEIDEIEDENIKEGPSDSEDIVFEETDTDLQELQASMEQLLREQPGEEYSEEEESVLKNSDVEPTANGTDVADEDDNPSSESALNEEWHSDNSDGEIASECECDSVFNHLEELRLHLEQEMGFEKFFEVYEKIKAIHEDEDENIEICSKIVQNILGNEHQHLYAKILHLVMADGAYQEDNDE

[4] = biological target: 1-phosphatidylinositol 3-phosphate 5-kinase (Homo sapiens) (UniProt Q9Y2I7); assay: Inhibition of wild-type human partial length PIKFYVE (F1512 to C2098 residues) expressed in mammalian expression system at 10 uM by Kinomescan method relative to control; summary of the method: as §1
[5] = biological target: T3, Cyclin-dependent kinase 19 (Homo sapiens, UniProt Q9BWU1); assay: Inhibition of human CDK19 (M1 to N360 residues) expressed in bacterial expression system by KINOMEscan assay
[6] = biological target: T4, Serine/threonine-protein kinase Nek1 (Homo sapiens, UniProt Q96PY6); assay: Inhibition of wild-type human partial length NEK1 (M1 to K278 residues) expressed in bacterial expression system by Kinomescan method
T4 sequence (Q96PY6 whole entry): T2 sequence (whole entry)

[7] = biological target: T1, Cyclin-dependent kinase 8; assay: Inhibition of CDK8 in human HepG2 cells assessed as reduction in IFNgamma-induced STAT1 phosphorylation at S727 measured after 18 hrs by Western blot analysis; assay type: cell-based
[8] = biological target: T3, Cyclin-dependent kinase 19; assay: Inhibition of human CDK19 (M1 to N360 residues) expressed in bacterial expression system at 10 uM by KINOMEscan assay relative to control

T1 sequence (P49336 whole entry, the tested form may be a part): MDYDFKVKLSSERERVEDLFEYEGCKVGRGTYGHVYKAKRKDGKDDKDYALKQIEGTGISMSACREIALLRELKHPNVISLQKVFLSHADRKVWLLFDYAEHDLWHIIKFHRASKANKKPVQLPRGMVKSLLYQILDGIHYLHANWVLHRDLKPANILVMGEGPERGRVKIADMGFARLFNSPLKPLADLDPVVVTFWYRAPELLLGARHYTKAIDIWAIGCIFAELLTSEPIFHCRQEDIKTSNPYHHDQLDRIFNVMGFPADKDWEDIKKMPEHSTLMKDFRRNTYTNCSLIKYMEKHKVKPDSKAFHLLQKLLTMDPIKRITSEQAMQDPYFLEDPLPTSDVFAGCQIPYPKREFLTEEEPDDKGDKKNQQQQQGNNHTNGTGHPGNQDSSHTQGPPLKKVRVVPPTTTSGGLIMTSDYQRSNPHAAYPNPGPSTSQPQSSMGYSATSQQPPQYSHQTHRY
T3 sequence (Q9BWU1 whole entry, the tested form may be a part): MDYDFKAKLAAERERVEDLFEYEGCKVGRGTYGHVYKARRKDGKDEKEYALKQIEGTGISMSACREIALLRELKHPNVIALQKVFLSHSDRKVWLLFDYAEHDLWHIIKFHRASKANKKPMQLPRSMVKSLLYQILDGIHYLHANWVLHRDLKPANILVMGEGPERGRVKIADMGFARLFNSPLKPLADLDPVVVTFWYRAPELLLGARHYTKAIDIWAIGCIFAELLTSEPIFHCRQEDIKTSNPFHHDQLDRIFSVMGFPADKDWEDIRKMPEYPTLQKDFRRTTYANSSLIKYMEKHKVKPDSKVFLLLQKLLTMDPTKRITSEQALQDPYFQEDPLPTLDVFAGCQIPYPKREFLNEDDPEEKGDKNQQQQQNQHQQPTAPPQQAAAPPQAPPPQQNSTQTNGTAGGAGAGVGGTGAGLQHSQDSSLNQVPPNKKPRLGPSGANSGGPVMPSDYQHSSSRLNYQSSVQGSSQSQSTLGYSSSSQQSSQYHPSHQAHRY
Sequence of 1-phosphatidylinositol 3-phosphate 5-kinase (Homo sapiens) (Q9Y2I7 whole entry, the tested form may be a part): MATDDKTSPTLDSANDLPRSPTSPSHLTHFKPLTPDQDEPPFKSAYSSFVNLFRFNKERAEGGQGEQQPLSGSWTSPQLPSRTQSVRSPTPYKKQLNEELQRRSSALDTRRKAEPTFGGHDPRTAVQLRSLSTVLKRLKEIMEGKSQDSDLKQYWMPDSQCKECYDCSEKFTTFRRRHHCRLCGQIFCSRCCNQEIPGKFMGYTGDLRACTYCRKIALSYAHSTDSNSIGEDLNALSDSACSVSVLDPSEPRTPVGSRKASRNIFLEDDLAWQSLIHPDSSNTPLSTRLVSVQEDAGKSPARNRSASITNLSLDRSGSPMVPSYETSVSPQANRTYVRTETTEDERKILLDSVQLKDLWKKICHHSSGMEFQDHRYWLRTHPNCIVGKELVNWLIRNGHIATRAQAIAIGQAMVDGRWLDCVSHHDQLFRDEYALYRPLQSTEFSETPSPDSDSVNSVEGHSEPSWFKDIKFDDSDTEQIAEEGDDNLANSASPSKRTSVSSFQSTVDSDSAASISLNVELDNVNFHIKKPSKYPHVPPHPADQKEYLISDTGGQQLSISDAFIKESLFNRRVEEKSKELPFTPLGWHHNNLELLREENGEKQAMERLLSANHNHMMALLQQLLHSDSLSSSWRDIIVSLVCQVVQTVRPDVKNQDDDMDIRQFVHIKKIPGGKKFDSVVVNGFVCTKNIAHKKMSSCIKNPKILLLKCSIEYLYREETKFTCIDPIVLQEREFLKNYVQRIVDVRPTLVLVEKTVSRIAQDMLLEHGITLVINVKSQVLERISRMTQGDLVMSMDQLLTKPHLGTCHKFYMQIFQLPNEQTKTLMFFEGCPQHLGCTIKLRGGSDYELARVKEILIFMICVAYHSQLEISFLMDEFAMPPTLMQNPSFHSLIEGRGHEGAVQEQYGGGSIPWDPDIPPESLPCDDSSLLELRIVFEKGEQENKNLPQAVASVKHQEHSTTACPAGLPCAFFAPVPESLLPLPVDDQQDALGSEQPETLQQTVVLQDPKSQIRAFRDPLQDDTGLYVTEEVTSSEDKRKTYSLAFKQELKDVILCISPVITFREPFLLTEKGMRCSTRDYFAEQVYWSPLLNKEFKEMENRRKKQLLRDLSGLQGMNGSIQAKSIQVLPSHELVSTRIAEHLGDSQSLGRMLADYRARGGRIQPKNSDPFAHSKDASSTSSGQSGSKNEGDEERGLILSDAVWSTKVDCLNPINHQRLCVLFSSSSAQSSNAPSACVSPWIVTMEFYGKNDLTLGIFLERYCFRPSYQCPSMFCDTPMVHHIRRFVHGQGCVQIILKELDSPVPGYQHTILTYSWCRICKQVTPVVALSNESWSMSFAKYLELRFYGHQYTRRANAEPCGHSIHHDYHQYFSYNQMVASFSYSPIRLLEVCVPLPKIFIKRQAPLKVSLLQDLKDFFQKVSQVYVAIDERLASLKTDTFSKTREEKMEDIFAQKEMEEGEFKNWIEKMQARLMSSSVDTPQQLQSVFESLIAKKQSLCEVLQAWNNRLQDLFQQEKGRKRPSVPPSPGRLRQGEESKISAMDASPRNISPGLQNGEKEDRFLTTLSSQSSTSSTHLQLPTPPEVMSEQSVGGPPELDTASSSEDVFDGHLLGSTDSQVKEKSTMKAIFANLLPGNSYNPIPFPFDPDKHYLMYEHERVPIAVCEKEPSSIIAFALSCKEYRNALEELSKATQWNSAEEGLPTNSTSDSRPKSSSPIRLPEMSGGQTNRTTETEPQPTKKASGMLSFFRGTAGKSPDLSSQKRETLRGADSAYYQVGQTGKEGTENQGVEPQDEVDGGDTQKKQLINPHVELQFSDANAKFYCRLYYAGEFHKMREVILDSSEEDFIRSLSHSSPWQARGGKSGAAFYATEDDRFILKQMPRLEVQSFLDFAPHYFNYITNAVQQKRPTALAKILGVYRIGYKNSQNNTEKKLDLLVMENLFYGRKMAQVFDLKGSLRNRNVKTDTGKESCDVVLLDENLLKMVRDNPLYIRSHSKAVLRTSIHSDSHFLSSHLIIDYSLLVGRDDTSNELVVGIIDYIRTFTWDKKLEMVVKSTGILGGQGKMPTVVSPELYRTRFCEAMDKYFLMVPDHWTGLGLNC

## CN(C)[C@H]1CC[C@@]2(C)C(=CC[C@H]3[C@@H]4CC[C@H](c5ccc6ccncc6c5)[C@@]4(C)CC[C@@H]32)C1
[1]
  inhibition: > 90%
[2]
  pIC50: 7.80
[3]
  inhibition: > 90%
[4]
  inhibition: > 90%
[5]
  pIC50: 8.10
[6]
  pIC50: < 5.00
[7]
  inhibition: Dose-dependent effect
[8]
  inhibition: > 90%
